Measurements: publication PMC3773219 (Biochemistry, 2013)

How the values were obtained:
[1] = tested on: native Csk; details: cited from earlier work
[2] = tested on: protein kinases; details: cited from earlier work
[3] = molecular target: Pim1 (Homo sapiens, UniProt P11309); experiment: Enzyme coupled kinase assay, Pim1; type: biochemical; details: for reduction of Pim1 activity: relative to consensus peptide 2 (kcat/KM)
How it was run: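 His6-tagged human Pim1 was expressed in E. coli and purified on Ni-NTA. It was treated with alkaline phosphatase, and phospho and non-phospho forms were separated on Q-Sepharose. The coupled PK/LDH assay ran at room temperature with 20 mM MgCl2, 100 mM Tris pH 7.4, 1 mM ATP, 1 mM PEP, 0.2 mM NADH and 0–2400 μM peptide or PTP-PEST catalytic domain (aa 5–300). It was started with 40–1200 nM Pim1, read at A340, and initial rates were fitted for kcat, KM and/or kcat/KM.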

[4] = molecular target: GST-Csk (Homo sapiens, UniProt P41240); experiment: Enzyme coupled kinase assay, GST-Csk; type: biochemical; details: kcat/KM with GST-Csk relative to peptide 16
How it was run: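 GST-tagged wild-type human Csk was expressed in E. coli DH5α and purified on glutathione-Sepharose. The pyruvate kinase/lactate dehydrogenase coupled assay ran at room temperature in 100 mM Tris pH 7.4 with 5 mM MnCl2, 5 mM NaCl, 5 mM KCl, 10 mM DTT, 1 mM ATP, 1 mM PEP, 0.2 mM NADH and 0–2400 μM peptide. It was started with 1–3 μM GST-Csk and A340 followed continuously. Initial rates (<2 min) were fitted to Michaelis-Menten or V = kcat[E][S]/KM.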

[5] = molecular target: T1, MKK6 (Homo sapiens, UniProt P52564, S207E/T211E); experiment: Kinase assay by HPLC, MKK6; type: biochemical; details: peptide as MKK6 substrate
T1 sequence (P52564 1-334 S207E/T211E): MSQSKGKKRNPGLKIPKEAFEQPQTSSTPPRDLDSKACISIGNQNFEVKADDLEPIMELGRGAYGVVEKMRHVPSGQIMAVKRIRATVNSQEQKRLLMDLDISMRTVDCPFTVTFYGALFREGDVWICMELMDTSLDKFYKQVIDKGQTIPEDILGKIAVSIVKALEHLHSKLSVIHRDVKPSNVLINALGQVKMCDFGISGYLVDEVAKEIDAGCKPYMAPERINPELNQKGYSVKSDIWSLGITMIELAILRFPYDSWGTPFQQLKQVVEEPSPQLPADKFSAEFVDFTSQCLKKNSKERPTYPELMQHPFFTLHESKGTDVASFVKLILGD

Chain of Pim1 (P11309 whole entry, the tested form may be a part): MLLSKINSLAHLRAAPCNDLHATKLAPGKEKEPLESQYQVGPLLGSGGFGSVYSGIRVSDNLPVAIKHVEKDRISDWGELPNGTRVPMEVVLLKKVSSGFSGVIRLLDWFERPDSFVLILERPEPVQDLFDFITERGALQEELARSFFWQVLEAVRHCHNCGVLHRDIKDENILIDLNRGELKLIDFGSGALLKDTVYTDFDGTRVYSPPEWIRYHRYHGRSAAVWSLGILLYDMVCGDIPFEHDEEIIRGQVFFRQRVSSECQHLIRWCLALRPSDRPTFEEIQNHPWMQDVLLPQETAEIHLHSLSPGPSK
Chain of GST-Csk (P41240 whole entry): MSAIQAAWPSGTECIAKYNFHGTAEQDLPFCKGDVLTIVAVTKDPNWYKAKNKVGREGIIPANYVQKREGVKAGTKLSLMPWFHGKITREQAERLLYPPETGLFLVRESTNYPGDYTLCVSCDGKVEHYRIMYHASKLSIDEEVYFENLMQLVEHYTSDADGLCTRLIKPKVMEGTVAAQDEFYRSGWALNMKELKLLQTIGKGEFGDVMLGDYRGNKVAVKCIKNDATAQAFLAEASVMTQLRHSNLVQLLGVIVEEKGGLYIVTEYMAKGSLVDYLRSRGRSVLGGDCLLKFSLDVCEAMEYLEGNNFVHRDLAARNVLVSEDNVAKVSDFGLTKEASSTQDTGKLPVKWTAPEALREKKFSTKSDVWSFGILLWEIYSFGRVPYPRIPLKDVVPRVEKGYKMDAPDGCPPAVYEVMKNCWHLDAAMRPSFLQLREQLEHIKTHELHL

Ac-KKKKEEIYFFF-NH2 [Peptide 16, reference compound]
kcat/KM ([1]; native Csk, previously reported): 6050 M⁻¹ s⁻¹

Nc1ncnc2c1ncn2[C@@H]1O[C@H](COP(=O)(O)OP(=O)(O)OP(O)(O)=S)[C@@H](O)[C@H]1O [[γ-S]ATP, adenosine 5′-O-(3-thio)triphosphate]
decrease of catalytic activity of kinases on substitution of [γ-S]ATP for ATP [2]: 15–30 fold

RYRDPTGMYY [Peptide 6]
reduction of Pim1 activity [3]: 620 fold

Ac-DDEPIYAELADIT-NH2 [Peptide 23]
more active than the previous consensus peptide (16) [4]: 11 fold

AYAHPTGMYY [Peptide 5]
effect of substitution on Pim1 activity ([3]; relative to consensus peptide 2): abolished the Pim1 activity

Lck: Csk protein substrate
kcat/KM of Csk protein substrates ([1]; protein substrates of Csk): 200000 M⁻¹ s⁻¹

RYRHPTPMYY [Peptide 7]
reduction of Pim1 activity [3]: 62 fold

Ac-RRRYEILPTWNVY-NH2 [Peptide 13]
Km [5]: > 500 µM

B1: PTP-PEST: non-receptor protein tyrosine phosphatase; recombinant catalytic domain of human PTP-PEST (amino acids 5–300) (protein, UniProt Q05209 5-300, looked up, fragment)
chain: EILRKFIQRVQAMKSPDHNGEDNFARDFMRLRRLSTKYRTEKIYPTATGEKEENVKKNRYKDILPFDHSRVKLTLKTPSQDSDYINANFIKGVYGPKAYVATQGPLANTVIDFWRMIWEYNVVIIVMACREFEMGRKKCERYWPLYGEDPITFAPFKISCEDEQARTDYFIRTLLLEFQNESRRLYQFHYVNWPDHDVPSSFDSILDMISLMRKYQEHEDVPICIHCSAGCGRTGAICAIDYTWNLLKAGKIPEEFNVFNLIQEMRTQRHSAVQTKEQYELVHRAIAQLFEKQLQL
modifications: catalytic domain GST tag
kcat/KM ([3]; recombinant PTP-PEST protein as Pim1 substrate, enzyme-coupled assay): 34000 M⁻¹ s⁻¹
